Results reported in ChEMBL document CHEMBL1154620, “Total synthesis and antiproliferative activity screening of (+/-)-aplicyanins A, B and E and related analogues” (2009).
The source made the active and inactive calls. No cut-off for these calls is given here.

Key:
Format in all cases: functional
A549 = experiment: Cytotoxicity against human A549 cells after 72 hrs by SRB assay
In short: (§1)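 Cells seeded at 5 × 10³/well and grown 24 h; one plate per line fixed at this point as T_z reference. Exposure to vehicle or compound for a further 72 h. Wash in PBS, fix 15 min in 1% glutaraldehyde, stain 30 min at rt with 0.4% SRB, rinse in 1% acetic acid, extract into 10 mM trizma base, read A490. NCI algorithm; GI50 interpolated from dose curves.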

HT-29 = experiment: Cytotoxicity against human HT-29 cells after 72 hrs by SRB assay; in short: as §1
MDA-MB-231 = experiment: Cytotoxicity against human MDA-MB-231 cells after 72 hrs by SRB assay; in short: as §1

Compound `NC1=NCCC(c2c[nH]c3ccc(Br)cc23)N1` (racemic) [APLICYANIN A] has a GI50 (A549; A549, 72 h) of 0.27 µM, a GI50 (HT-29; HT-29, 72 h) of 0.11 µM and a GI50 (MDA-MB-231; MDA-MB-231, 72 h) of 0.27 µM.
In the case of `Cn1cc(C2CCN=C(N)N2)c2ccc(Br)cc21` (racemic), the GI50 (A549; A549, 72 h) was 9.11 µM, the GI50 (HT-29; HT-29, 72 h) was 4.56 µM and the GI50 (MDA-MB-231; MDA-MB-231, 72 h) was 8.79 µM.
With `NC1=NCCC(c2c[nH]c3cc(Br)c(Br)cc23)N1` (racemic) the GI50 (A549) was “inactive”, the GI50 (HT-29) was “inactive” and the GI50 (MDA-MB-231) was “inactive”.
For `Cn1cc(C2CCN=C(N)N2)c2cc(Br)ccc21` (racemic), the GI50 (A549) was “inactive”, the GI50 (HT-29; HT-29, 72 h) was 13.7 µM and the GI50 (MDA-MB-231; MDA-MB-231, 72 h) was 25.7 µM.
`CC(=O)/N=C1\NCCC(c2cn(C)c3ccc(Br)cc23)N1` (racemic) was tested, and the GI50 (A549; A549, 72 h) was 0.43 µM, the GI50 (HT-29; HT-29, 72 h) was 0.31 µM and the GI50 (MDA-MB-231; MDA-MB-231, 72 h) was 0.94 µM.
With `NC1=NC(=O)CC(c2c[nH]c3cc(Br)ccc23)N1` (racemic) the GI50 (A549) was “inactive”, the GI50 (HT-29) was “inactive” and the GI50 (MDA-MB-231) was “inactive”.
`COn1cc(C2CC(=O)N=C(N)N2)c2ccccc21` (racemic) was tested, and the GI50 (A549) was “inactive”, the GI50 (HT-29) was “inactive” and the GI50 (MDA-MB-231) was “inactive”.
For `COn1cc(C2CCN=C(N)N2)c2ccccc21` (racemic), the GI50 (A549) was “inactive”, the GI50 (HT-29) was “inactive” and the GI50 (MDA-MB-231) was “inactive”.
`CC(=O)/N=C1\NCCC(c2c[nH]c3ccc(Br)cc23)N1` (racemic) [APLICYANIN B] was tested, and the GI50 (A549; A549, 72 h) was 0.51 µM, the GI50 (HT-29; HT-29, 72 h) was 0.33 µM and the GI50 (MDA-MB-231; MDA-MB-231, 72 h) was 0.98 µM.
For `Cn1cc(C2CC(=O)N=C(N)N2)c2ccccc21` (racemic), the GI50 (A549) was “inactive”, the GI50 (HT-29) was “inactive” and the GI50 (MDA-MB-231) was “inactive”.
`NC1=NC(=O)CC(c2c[nH]c3ccc(Br)cc23)N1` (racemic) was tested, and the GI50 (A549) was “inactive”, the GI50 (HT-29) was “inactive” and the GI50 (MDA-MB-231) was “inactive”.
With `NC1=NCCC(c2c[nH]c3cc(Br)ccc23)N1` (racemic) the GI50 (A549) was “inactive”, the GI50 (HT-29; HT-29, 72 h) was 21.1 µM and the GI50 (MDA-MB-231; MDA-MB-231, 72 h) was 19.1 µM.
In the case of `COn1cc(C2CCN=C(N)N2)c2cc(Br)c(Br)cc21` (racemic) [APLICYANIN E], the GI50 (A549) was “inactive”, the GI50 (HT-29) was “inactive” and the GI50 (MDA-MB-231; MDA-MB-231, 72 h) was 10.9 µM.
With `COn1cc(C2CC(=O)N=C(N)N2)c2cc(Br)c(Br)cc21` (racemic) the GI50 (A549) was “inactive”, the GI50 (HT-29) was “inactive” and the GI50 (MDA-MB-231) was “inactive”.
In the case of `CC(=O)/N=C1\NCCC(c2cn(C)c3cc(Br)ccc23)N1` (racemic), the GI50 (A549; A549, 72 h) was 6.3 µM, the GI50 (HT-29; HT-29, 72 h) was 4.3 µM and the GI50 (MDA-MB-231; MDA-MB-231, 72 h) was 8.02 µM.
With `Cn1cc(C2CC(=O)N=C(N)N2)c2cc(Br)ccc21` (racemic) the GI50 (A549) was “inactive”, the GI50 (HT-29) was “inactive” and the GI50 (MDA-MB-231) was “inactive”.
Work on `CC(=O)/N=C1\NCCC(c2c[nH]c3cc(Br)ccc23)N1` (racemic) yielded a GI50 (A549; A549, 72 h) of 6.86 µM, a GI50 (HT-29; HT-29, 72 h) of 2.12 µM and a GI50 (MDA-MB-231; MDA-MB-231, 72 h) of 5.67 µM.
`CC(=O)/N=C1\NCCC(c2cn(C)c3ccccc23)N1` (racemic) gave a GI50 (A549; A549, 72 h) of 10.7 µM, a GI50 (HT-29; HT-29, 72 h) of 7.4 µM and a GI50 (MDA-MB-231; MDA-MB-231, 72 h) of 14.4 µM.
In the case of `Cn1cc(C2CC(=O)N=C(N)N2)c2ccc(Br)cc21` (racemic), the GI50 (A549) was “inactive”, the GI50 (HT-29) was “inactive” and the GI50 (MDA-MB-231; MDA-MB-231, 72 h) was 2.86 µM.
`Cn1cc(C2CCN=C(N)N2)c2ccccc21` (racemic) gave a GI50 (A549; A549, 72 h) of 2.67 µM, a GI50 (HT-29; HT-29, 72 h) of 4.29 µM and a GI50 (MDA-MB-231; MDA-MB-231, 72 h) of 1.71 µM.
